Source: PubChem BioAssay
NR3A LBD binder: modulators (binders) of human NR3A ligand-binding domain | Tm shift relative to glycine control, % at 25 µM | hit rate 2.5% among 340,000 | AID 1259313 | NR3A LBD differential scanning fluorimetry, Tm shift; 0% = protein alone, 100% = glycine-bound protein;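 active = melting temperature shift of at least 10% of the positive control shift, at one fixed dose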
FGF22 binding: FGF22 (human) thermal shift binding | Q9HCT0 | recombinant FGF22 thermal shift, SYPRO orange fluorescence; percent of sucrose octasulfate shift, DMSO zero | activity (Tm shift, normalised), % at 9.99 µM | hit rate 1.5% among 340,000 | AID 651658;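 active = mean Tm shift, scaled 0 neutral to 100 positive control, at about 1.3% or above, every replicate too, limit read from the data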
Target sequence (Q9HCT0 whole entry, looked up): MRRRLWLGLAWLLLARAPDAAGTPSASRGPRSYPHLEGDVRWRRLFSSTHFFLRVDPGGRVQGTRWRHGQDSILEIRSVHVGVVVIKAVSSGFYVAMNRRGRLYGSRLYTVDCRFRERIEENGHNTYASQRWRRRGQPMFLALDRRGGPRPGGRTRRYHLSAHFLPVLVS
EBNA-1 inh: blocks EBNA-1 binding to DNA | EBNA-1 DNA binding, fluorescence polarization | inhibition, % at 14.8 µM | hit rate 0.34% among 300,000 | AID 1950; in the data active = inhibition above about 28%
HCV NS3 hel inh: blocks Hepatitis C virus NS3 helicase unwinding; hit rate 0.56% among 290,000; inhibition, % at 10.9 µM; NS3 helicase DNA unwinding, Cy5 molecular beacon fluorescence; AID 1800;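 active = inhibition above the mean of all tested compounds plus 3 SD, set per campaign, cut at about 35% in these data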
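System: Hepatitis C virus NS3 helicase domain fragment enzyme | Reagent: Annealed dual-labelled DNA beacon duplex, ATP-started | Compound dosing: 10.9 µM single point, 0.8% DMSO | Incubation: 1 h reaction at 25 °C, ATP-initiated | Technique: Cy5 fluorescence | Evaluation: Percent inhibition from t60/t0 fluorescence ratio | Benchmarks: Low DMSO, high thioflavine S at 110 µM | Replication: Singlicate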
ZTA DNA inh: blocks Epstein-Barr virus ZTA, an EBNA-1 counter-screen | P03206 | ZTA-DNA binding, fluorescence polarization | inhibition, % at 11 µM | hit rate 0.15% among 320,000 | AID 2234; in the data active = inhibition above about 33%
Target sequence (P03206 whole entry, looked up): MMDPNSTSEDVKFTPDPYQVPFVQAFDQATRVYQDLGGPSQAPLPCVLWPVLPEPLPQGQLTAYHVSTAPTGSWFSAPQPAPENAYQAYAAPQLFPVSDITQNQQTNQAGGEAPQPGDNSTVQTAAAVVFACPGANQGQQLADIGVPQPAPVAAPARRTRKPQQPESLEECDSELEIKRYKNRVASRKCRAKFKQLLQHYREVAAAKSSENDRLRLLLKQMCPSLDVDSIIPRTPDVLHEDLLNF
DNA FID counter: fluorescent intercalator displacement, NS3 helicase counter-screen | DNA fluorescent intercalator displacement, fluorescence | inhibition, % at 7.9 µM | hit rate 0.17% among 290,000; in the data active = inhibition above about 37%;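 note: higher means more ethidium bromide displaced from hairpin DNA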
Each line names hits and unclear results; the compound was inactive in the other large screens. Shown are actives, neighbours in structure and some others; about 3.6% of the full set was active somewhere.

Cc1ccc(S(=O)(=O)N2CCC3(CC2)OCCN3S(=O)(=O)c2cccs2)cc1	none (no result: HCV NS3 hel inh, DNA FID counter)
CCOc1ccc(-c2[nH]ncc2-c2ccc(Cl)cc2)c(O)c1	NR3A LBD binder 22
C[C@@H]1CCCCO[C@@H](CN(C)C(=O)c2ccccc2)[C@@H](C)CN([C@@H](C)CO)C(=O)c2cc(NS(=O)(=O)c3ccc(F)cc3)ccc2O1	none (no result: NR3A LBD binder, EBNA-1 inh, HCV NS3 hel inh, ZTA DNA inh, DNA FID counter)
CCOc1cc(NC(=S)NCC2CCCO2)c(OCC)cc1NC(=O)C1CC1 (stereo unspecified)	FGF22 binding 43
C[C@@H]1CN([C@H](C)CO)S(=O)(=O)c2ccc(-c3cncnc3)cc2O[C@H]1CN(C)C(=O)C1CCC1	none (no result: NR3A LBD binder, EBNA-1 inh, HCV NS3 hel inh, ZTA DNA inh, DNA FID counter)
OCCC1CN(Cc2cnn(-c3ccc(F)cc3)c2)CCN1Cc1ccsc1 (stereo unspecified)	none
C=C(C)COc1ccc(-c2[nH]ncc2-c2ccc(Br)cc2)c(O)c1	NR3A LBD binder 30 (no result: FGF22 binding)
CCOc1ccc(C(=O)Nc2nnc(NC(=S)Nc3ccccc3)s2)cc1	NR3A LBD binder 34
COCC(=O)Nc1ccc2c(c1)C(=O)N(C)[C@H]1CC[C@H](CC(=O)N3CCc4ccccc4C3)O[C@H]1CO2	none (no result: NR3A LBD binder, EBNA-1 inh, HCV NS3 hel inh, ZTA DNA inh, DNA FID counter)
C[C@@H]1CN([C@@H](C)CO)C(=O)c2cc(C#Cc3ccccc3F)cnc2O[C@H]1CN(C)C(=O)Cc1ccccc1	none (no result: NR3A LBD binder, EBNA-1 inh, HCV NS3 hel inh, ZTA DNA inh, DNA FID counter)
O=C(O)CC(NC(=O)C12CC3CC(CC(C3)C1)C2)c1cccc([N+](=O)[O-])c1 (stereo unspecified)	FGF22 binding 43
Cc1ccc(Oc2nc(C(F)(F)F)nc3ccccc23)cc1	none (no result: FGF22 binding)
Cc1cc(C)c(S(C)(=O)=O)c(N(C)NC(=O)c2c(F)cccc2F)n1	none
NC(=S)NNC(=O)c1cc(C(F)(F)F)cc(C(F)(F)F)c1	NR3A LBD binder 31
O=C(N/N=C/c1ccc(Cl)cc1)Nc1ccccc1	NR3A LBD binder 13.4 (no result: FGF22 binding)
Cc1ccc(NC(=S)NCc2ccc3[nH]c4c(c3c2)CCCC4)cc1	NR3A LBD binder 11.0
CCOc1ccc(C(=O)Nc2cccc(C(=O)O)c2)cc1Cl	none
O=C(N/N=C/c1ccncc1)c1ccc(NC(=O)c2cccc(Cl)c2)cc1	NR3A LBD binder 21.6
COc1cccc(-c2c(C(=O)N/N=C/c3ccc(C)o3)nnn2-c2nonc2N)c1	none
COc1ccc2c3c([nH]c2c1)[C@H](CO)N(C(=O)C1CC1)CC31CCN(S(C)(=O)=O)CC1	none (no result: NR3A LBD binder, EBNA-1 inh, HCV NS3 hel inh, ZTA DNA inh, DNA FID counter)
Cc1ccc(-c2nc(C=Nc3ccc(O)cc3)c(O)o2)cc1	NR3A LBD binder 11 (no result: EBNA-1 inh, ZTA DNA inh)
Cc1cc(C)nc(NC(C)(C)C(=O)O)n1	FGF22 binding 44
COc1ccc(NC(=O)N(C)C[C@@H]2Oc3c(NC(=O)Nc4ccc5c(c4)OCO5)cccc3C(=O)N([C@@H](C)CO)C[C@@H]2C)cc1	none (no result: NR3A LBD binder, EBNA-1 inh, HCV NS3 hel inh, ZTA DNA inh, DNA FID counter)
COc1ccc(-c2cc(C3CCN(c4cc(Cl)nc(N)n4)CC3)[nH]n2)cc1	none (no result: FGF22 binding)
CN(C)S(=O)(=O)c1ccc(N=Cc2c(C(F)(F)F)[nH][nH]c2=O)cc1	FGF22 binding 44
O=C(Nc1cc(Cl)ccc1O)c1cc2n(n1)C(C(F)(F)F)CC(c1ccc3c(c1)OCO3)N2 (stereo unspecified)	NR3A LBD binder 23 (no result: FGF22 binding)
Cc1ccc(S(=O)(=O)NCC(c2ccco2)N2CCc3ccccc32)cc1 (stereo unspecified)	NR3A LBD binder 15 (no result: HCV NS3 hel inh, DNA FID counter)
O=C(NCCc1c[nH]c2ccccc12)Nc1ccccc1	NR3A LBD binder 16.2 (no result: FGF22 binding)
COc1cc2c(=O)n(Cc3ccco3)c(=O)n(CC(=O)c3ccc(Br)cc3)c2cc1OC	NR3A LBD binder 14 (no result: FGF22 binding)
O=C(c1ccncc1)N1C[C@@H]2[C@H](c3ccccc31)[C@@H](CO)N2Cc1ccc(F)cc1	none (no result: NR3A LBD binder, EBNA-1 inh, HCV NS3 hel inh, ZTA DNA inh, DNA FID counter)
CN1CCN(C(=O)CSc2cc(=O)n(C)c3ccccc23)CC1	FGF22 binding 43
CCC1CCCCN1C(=O)CSc1nc2c([nH]c3ccccc32)c(=O)n1C (stereo unspecified)	NR3A LBD binder 16.9 (no result: FGF22 binding)
CCOc1ccc(-c2c(C(=O)N/N=C/c3ccc(C)s3)nnn2-c2nonc2N)cc1	none (no result: FGF22 binding)
CCS(=O)(=O)Nc1ccc2c(c1)C(=O)N(C)[C@@H]1CC[C@@H](CC(=O)NCc3ccccc3F)O[C@H]1CO2	none (no result: NR3A LBD binder, EBNA-1 inh, HCV NS3 hel inh, ZTA DNA inh, DNA FID counter)
